Measured values from PMC5848258 (Clinical Infectious Diseases: An Official Publication of …, 2017).
Marks after values point to notes of the source that are not given here.

How the values were obtained:
[1] = cited from earlier work
[2] = healthy subjects; ref Bristol-Myers Squibb, data on file; cited from earlier work
Safety assessments = format: in vivo, human; conditions: for Any AE / Deaths / Discontinuations due to AE(s) / Grade 3–4 related AEs / Laboratory abnormalities (grade 3–4) / Serious AEs: Parts A/C
Procedure, shortened: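 Over the 10-day once-daily oral monotherapy (test compound or placebo, double-blind, fasted) and follow-up, staff recorded vital signs, physical examination, laboratory measurements, ECG and adverse events. Adverse events were coded with MedDRA version 17.1. Investigators graded their severity and their relationship to study drug.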

[3] = Plasma pharmacokinetics of GSK3532795, part C; format: in vivo, human; conditions: for AUC / Cmax / Tmax: human, plasma, oral
Procedure, shortened: (§1)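 The test compound was given as monotherapy by oral suspension after a ≥10-hour fast, once daily for 10 days (part A subtype B, 5–120 mg; part C subtype C, 40 or 120 mg). Serial blood samples were taken on days 1 and 10, with troughs on days 2, 4, 6 and 8. Plasma levels were measured by validated LC/MS and analysed noncompartmentally. Dose proportionality was assessed with a power model on log exposure versus log dose.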

HIV-1 subtype C = experiment: Change in plasma HIV-1 RNA, GSK3532795 monotherapy for 10 days; format: in vivo, human; conditions: for Median of the maximum change from baseline in HIV-1 RNA / Median decline (baseline to day 11) in HIV-1 RNA: Part C
Procedure, shortened: (§2)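 HIV-1-infected adults aged 18–55 with plasma HIV-1 RNA ≥5000 copies/mL and CD4+ count ≥200 cells/µL, PI- and MI-naive, were randomized 4:1 to test compound or placebo, double-blind. Dosing was once daily by oral suspension after a ≥10-hour fast for 10 days: part A subtype B, 5–120 mg; part C subtype C, 40 or 120 mg. Plasma HIV-1 RNA was measured by real-time PCR at screening and on days 1–14, 17, 19 and 24–26.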

HIV-1 Gag = conditions: in vitro, compared with BVM; cited from earlier work
[4] = Plasma pharmacokinetics of GSK3532795, part A; format: in vivo; conditions: human, oral
Procedure, shortened: as §1

[5] = Solubility in aqueous media; format: physicochemical
HIV-1 = conditions: cited from earlier work
[6] = Plasma pharmacokinetics of GSK3532795, part B; format: in vivo, human; conditions: for AUC increase compared with the same dose given as monotherapy: fed vs fasted monotherapy; for AUC / concentration at 24 h / Cmax / Tmax: human, plasma, oral; for AUC: AUCtau (%CV); for concentration at 24 h: C24 (%CV); for Cmax: Cmax (%CV); for Tmax: median (min–max)
Procedure, shortened: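 Male subtype B-infected subjects took the test compound (40 or 80 mg) once daily with atazanavir 400 mg, or with atazanavir/ritonavir 300 mg/100 mg. Dosing was open-label, as an oral suspension with breakfast, for 28 days. Serial samples were taken on days 1 and 10, with troughs on days 2, 4, 6 and 8. Plasma levels were measured by validated LC/MS and analysed noncompartmentally.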

HIV-1 subtype B [7] = experiment: Change in plasma HIV-1 RNA, GSK3532795 monotherapy for 10 days; format: in vivo, human
Procedure, shortened: as §2

HIV-1 subtype B [8] = experiment: Exposure–response relationship; format: in vivo, human; conditions: Part A
Procedure, shortened: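 Part A subjects received the test compound orally, fasted, once daily for 10 days. Plasma concentration at 24 hours on day 10 was measured by validated LC/MS. It was related to the maximum change from baseline in log10 HIV-1 RNA with a 3-parameter […] Emax model, Y = E0 + Emax*C/(EC50 + C).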

[9] = Part B, fed, 40 mg + ATV 300 mg + RTV 100 mg QD
[10] = Part B, fed, 40 mg + ATV 400 mg QD
[11] = Part B, fed, 80 mg + ATV 400 mg QD

Structure (SMILES): C=C(C)[C@@H]1CC[C@]2(C(=O)O)CC[C@]3(C)[C@H](CC[C@@H]4[C@@]5(C)CC[C@H](OC(=O)CC(C)(C)C(=O)O)C(C)(C)[C@@H]5CC[C@]43C)[C@@H]12 [BVM, 3-o-(3’,3’-dimethylsuccinyl)betulinic acid, reference compound]
- Protein binding [1]: > 99%

Structure (SMILES): C=C(C)[C@@H]1CC[C@]2(NCCN3CCS(=O)(=O)CC3)CC[C@]3(C)[C@H](CC[C@@H]4[C@@]5(C)CC=C(c6ccc(C(=O)O)cc6)C(C)(C)[C@@H]5CC[C@]43C)[C@@H]12 [GSK3532795]
- Half-life (T1/2) [2]: approximately 35 hours
- Any AE (Safety assessments; 5 mg QD (n=8)): 5 (62.5) n (%)
- Deaths (Safety assessments; 5 mg QD (n=8)): 0 n (%)
- Discontinuations due to AE(s) (Safety assessments; 5 mg QD (n=8)): 0 n (%)
- Grade 3–4 related AEs (Safety assessments; 5 mg QD (n=8)): 0 n (%)
- Laboratory abnormalities (grade 3–4) (Safety assessments; 5 mg QD (n=8)): 0 n (%)
- Serious AEs (Safety assessments; 5 mg QD (n=8)): 0 n (%)
- Any AE (Safety assessments; 10 mg QD (n=8)): 4 (50.0) n (%)
- Deaths (Safety assessments; 10 mg QD (n=8)): 0 n (%)
- Discontinuations due to AE(s) (Safety assessments; 10 mg QD (n=8)): 0 n (%)
- Grade 3–4 related AEs (Safety assessments; 10 mg QD (n=8)): 0 n (%)
- Laboratory abnormalities (grade 3–4) (Safety assessments; 10 mg QD (n=8)): 0 n (%)
- Serious AEs (Safety assessments; 10 mg QD (n=8)): 0 n (%)
- Any AE (Safety assessments; 20 mg QD (n=8)): 4 (50.0) n (%)
- Deaths (Safety assessments; 20 mg QD (n=8)): 0 n (%)
- Discontinuations due to AE(s) (Safety assessments; 20 mg QD (n=8)): 0 n (%)
- Grade 3–4 related AEs (Safety assessments; 20 mg QD (n=8)): 0 n (%)
- Laboratory abnormalities (grade 3–4) (Safety assessments; 20 mg QD (n=8)): 0 n (%)
- Serious AEs (Safety assessments; 20 mg QD (n=8)): 0 n (%)
- Any AE (Safety assessments; 40 mg QD (n=16)): 8 (50.0) n (%)
- Deaths (Safety assessments; 40 mg QD (n=16)): 0 n (%)
- Discontinuations due to AE(s) (Safety assessments; 40 mg QD (n=16)): 0 n (%)
- Grade 3–4 related AEs (Safety assessments; 40 mg QD (n=16)): 0 n (%)
- Laboratory abnormalities (grade 3–4) (Safety assessments; 40 mg QD (n=16)): 0 n (%)
- Serious AEs (Safety assessments; 40 mg QD (n=16)): 0 n (%)
- Any AE (Safety assessments; 80 mg QD (n=8)): 7 (87.5) n (%)
- Deaths (Safety assessments; 80 mg QD (n=8)): 0 n (%)
- Discontinuations due to AE(s) (Safety assessments; 80 mg QD (n=8)): 0 n (%)
- Grade 3–4 related AEs (Safety assessments; 80 mg QD (n=8)): 0 n (%)
- Laboratory abnormalities (grade 3–4) (Safety assessments; 80 mg QD (n=8)): 0 n (%)
- Serious AEs (Safety assessments; 80 mg QD (n=8)): 0 n (%)
- Any AE (Safety assessments; 120 mg QD (n=15)): 10 (66.6) n (%)
- Deaths (Safety assessments; 120 mg QD (n=15)): 0 n (%)
- Discontinuations due to AE(s) (Safety assessments; 120 mg QD (n=15)): 0 n (%)
- Grade 3–4 related AEs (Safety assessments; 120 mg QD (n=15)): 0 n (%)
- Serious AEs (Safety assessments; 120 mg QD (n=15)): 0 n (%)
- Laboratory abnormalities (grade 3–4) (Safety assessments; 120 mg QD (n=15), grade 3 transient neutropenia reported as related to GSK3532795): 1 (6.7)^c n (%)
- Cases of hyperbilirubinemia (Safety assessments; during GSK3532795 monotherapy): no cases
- Increase in Cmax and AUCtau between 40 mg and 120 mg ([3]; Part C, monotherapy, less than dose-proportional): ~ 2 fold
- AUC ([3]; 40 mg): 25600 ng·h/mL
- Cmax ([3]; 40 mg): 1560 ng/mL
- Tmax ([3]; 40 mg): 3 h
- AUC ([3]; 120 mg): 54000 ng·h/mL
- Cmax ([3]; 120 mg): 3380 ng/mL
- Tmax ([3]; 120 mg): 3 h
- Decline in HIV-1 RNA (HIV-1 subtype C; 10 days of 40 mg or 120 mg QD monotherapy, subtype C–infected subjects with ≥1 of 3 Gag polymorphisms at baseline): > 1 log10
- Median of the maximum change from baseline in HIV-1 RNA (HIV-1 subtype C; 40 mg QD): −1.35 log10 copies/mL
- Median decline (baseline to day 11) in HIV-1 RNA (HIV-1 subtype C; 40 mg QD, observed after day 8): > 1 log10 copies/mL
- Median of the maximum change from baseline in HIV-1 RNA (HIV-1 subtype C; 120 mg QD): −1.26 log10 copies/mL
- Median decline (baseline to day 11) in HIV-1 RNA (HIV-1 subtype C; 120 mg QD, observed after day 10): > 1 log10 copies/mL
- Binding to HIV-1 Gag (HIV-1 Gag): binds reversibly to HIV-1 Gag with greater affinity than BVM
- Tmax [4]: 3 h
- half-life [4]: 30 to 35 h
- AUC ([4]; 5 mg): 2720 ng·h/mL
- Cmax ([4]; 5 mg): 171 ng/mL
- Tmax ([4]; 5 mg): 3 h
- concentration at 24 h ([4]; 5 mg): 81.6 ng/mL
- half-life ([4]; 5 mg): 32.7 h
- AUC ([4]; 10 mg): 5170 ng·h/mL
- Cmax ([4]; 10 mg): 337 ng/mL
- Tmax ([4]; 10 mg): 3 h
- concentration at 24 h ([4]; 10 mg): 139 ng/mL
- half-life ([4]; 10 mg): 33.1 h
- AUC ([4]; 20 mg): 11800 ng·h/mL
- Cmax ([4]; 20 mg): 705 ng/mL
- Tmax ([4]; 20 mg): 4 h
- concentration at 24 h ([4]; 20 mg): 326 ng/mL
- half-life ([4]; 20 mg): 29.7 h
- AUC ([4]; 40 mg): 23000 ng·h/mL
- Cmax ([4]; 40 mg): 1480 ng/mL
- Tmax ([4]; 40 mg): 3 h
- concentration at 24 h ([4]; 40 mg): 713 ng/mL
- half-life ([4]; 40 mg): 33.8 h
- AUC ([4]; 80 mg): 39300 ng·h/mL
- Cmax ([4]; 80 mg): 2470 ng/mL
- Tmax ([4]; 80 mg): 3 h
- concentration at 24 h ([4]; 80 mg): 1150 ng/mL
- half-life ([4]; 80 mg): 30 h
- AUC ([4]; 120 mg): 44200 ng·h/mL
- Cmax ([4]; 120 mg): 2810 ng/mL
- Tmax ([4]; 120 mg): 2.5 h
- concentration at 24 h ([4]; 120 mg): 1290 ng/mL
- half-life ([4]; 120 mg): 34.9 h
- solubility [5]: < 1 µg/mL
- EC50 shift in the presence of serum (HIV-1): 5.4 fold
- Effect when combined with other antiretrovirals, including integrase inhibitors (HIV-1; in vitro studies): additive
- Increase in exposures compared with the same dose given as monotherapy fasted ([6]; GSK3532795 + ATV alone in the fed state): up to 50%
- AUC increase compared with the same dose given as monotherapy ([6]; Part B, 40 mg + ATV alone): approximately 40%
- AUC increase compared with the same dose given as monotherapy ([6]; Part B, 80 mg + ATV alone): ~50%
- Exposures higher with ATV/RTV relative to administration with ATV alone ([6]; Part B, GSK3532795 40 mg): ~ 10%
- Increase in exposures between 40 mg and 80 mg ([6]; Part B, coadministered with ATV alone, fed): ~ 2 fold
- Tmax delay ([6]; Part B, with ATV ± RTV in the fed state): 1 to 2 h
- AUC [6, 9]: 34200 ng·h/mL
- AUC [6, 10]: 31400 ng·h/mL
- AUC [6, 11]: 59900 ng·h/mL
- concentration at 24 h [6, 9]: 1160 ng/mL
- concentration at 24 h [6, 10]: 1100 ng/mL
- concentration at 24 h [6, 11]: 2010 ng/mL
- Cmax [6, 9]: 1850 ng/mL
- Cmax [6, 10]: 1670 ng/mL
- Cmax [6, 11]: 3160 ng/mL
- Tmax [6, 9]: 5 h
- Tmax [6, 10]: 4.5 h
- Tmax [6, 11]: 4.5 h
- Decline in HIV-1 RNA (HIV-1 subtype B [7]; Part A, 20–120 mg QD dose groups): > 1 log10
- Plateau of decline in HIV-1 RNA (HIV-1 subtype B [7]; Part A, 40–120 mg QD dose groups): approximately 1.64 log10 copies/mL
- Median decline (baseline to day 11) in HIV-1 RNA (HIV-1 subtype B [7]; Part A, 40–120 mg QD, consistently from approximately day 7): > 1 log10 copies/mL
- Range of median of the maximum decline in HIV-1 RNA (HIV-1 subtype B [7]; Part A, 40–120 mg QD, in the presence of baseline Gag polymorphisms (n = 15)): −1.43 to −1.98 log10 copies/mL
- Median of the maximum change in HIV-1 RNA from baseline to study discharge on day 24 (HIV-1 subtype B [7]; Part A, across all GSK3532795 groups (5–120 mg QD)): −0.50 to −1.70 log10 copies/mL
- Median maximum decline in HIV-1 RNA (HIV-1 subtype B [7]; following 10 days of monotherapy in subtype B–infected subjects): 1.70 log10 copies/mL
- Human serum binding [1]: 86%
- Predicted maximum decline in HIV-1 RNA from baseline (HIV-1 subtype B [8]; Emax model): approximately 1.7 log10 copies/mL
- C24 at which apparent response plateau was achieved (HIV-1 subtype B [8]; steady-state C24 vs maximum change in HIV-1 RNA): ≥ 500 ng/mL
